# According to ChEMBL document CHEMBL5046307 (ACS Med Chem Lett, 2022):
# Key:
# [1] = Inhibition of human electron transport chain complex 1 in human NCI-H1299 cells assessed as reduction in cellular ATP level measured after 24 hrs by CellTiter-Glo assay; type: cell-based
# How it was run: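 ATP-dependent luciferase luminescence read in H1299 cells, first without (M1) and then after adding the complex II substrate succinate (M2), to separate complex I block from downstream respiratory-chain inhibition or uncoupling.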
# [2] = Metabolic stability in rat hepatocyte assessed as maximum bioavailability measured up to 90 mins by LC-MS/MS analysis; type: ADME; details: for Fh at 1.5 h: rat hepatocytes, read-out: Fmax
# [3] = Lipophilicity, logD of compound; details: octanol/water
# [4] = Blood clearance in male Wistar rat at 0.3 to 5 mg/kg, iv and po by LC-MS/MS analysis; type: ADME, organism-based; details: dose 0.3-5 mg/kg
# [5] = Inhibition of human electron transport chain complex 1 in human HCT-116 cells assessed as reduction in cellular ATP measured after 24 hrs by CellTiter-Glo assay; type: cell-based; details: HCT-116, 24 h
# [6] = Inhibition of human electron transport chain complex 1 in mouse 4T1 cells assessed as reduction in cellular ATP measured after 24 hrs by CellTiter-Glo assay; type: cell-based; details: 4T1, 24 h
# [7] = Inhibition of human electron transport chain complex 1 in rat C6 cells assessed as reduction in cellular ATP measured after 24 hrs by CellTiter-Glo assay; type: cell-based; details: C6, 24 h
# [8] = Inhibition of human electron transport chain complex 1 in dog A-72 cells assessed as reduction in cellular ATP measured after 24 hrs by CellTiter-Glo assay; type: cell-based; details: A-72, 24 h
# [9] = Inhibition of human electron transport chain complex 1 in dog MDCK cells assessed as reduction in cellular ATP measured after 24 hrs by CellTiter-Glo assay; type: cell-based
# [10] = Inhibition of rat electron transport chain complex 1 assessed as reduction in cellular ATP measured after 24 hrs by celltiter-glo assay
# [11] = Volume of distribution at steady state in Wistar rat plasma at 0.4 mg/kg, iv by LC-MS/MS analysis; type: ADME, organism-based; details: read-out: Vdss
# [12] = target: Voltage-gated inwardly rectifying potassium channel KCNH2 (Homo sapiens, UniProt Q12809); test: Inhibition of human ERG by patch-clamp assay
# Chain of Voltage-gated inwardly rectifying potassium channel KCNH2 (Q12809 whole entry): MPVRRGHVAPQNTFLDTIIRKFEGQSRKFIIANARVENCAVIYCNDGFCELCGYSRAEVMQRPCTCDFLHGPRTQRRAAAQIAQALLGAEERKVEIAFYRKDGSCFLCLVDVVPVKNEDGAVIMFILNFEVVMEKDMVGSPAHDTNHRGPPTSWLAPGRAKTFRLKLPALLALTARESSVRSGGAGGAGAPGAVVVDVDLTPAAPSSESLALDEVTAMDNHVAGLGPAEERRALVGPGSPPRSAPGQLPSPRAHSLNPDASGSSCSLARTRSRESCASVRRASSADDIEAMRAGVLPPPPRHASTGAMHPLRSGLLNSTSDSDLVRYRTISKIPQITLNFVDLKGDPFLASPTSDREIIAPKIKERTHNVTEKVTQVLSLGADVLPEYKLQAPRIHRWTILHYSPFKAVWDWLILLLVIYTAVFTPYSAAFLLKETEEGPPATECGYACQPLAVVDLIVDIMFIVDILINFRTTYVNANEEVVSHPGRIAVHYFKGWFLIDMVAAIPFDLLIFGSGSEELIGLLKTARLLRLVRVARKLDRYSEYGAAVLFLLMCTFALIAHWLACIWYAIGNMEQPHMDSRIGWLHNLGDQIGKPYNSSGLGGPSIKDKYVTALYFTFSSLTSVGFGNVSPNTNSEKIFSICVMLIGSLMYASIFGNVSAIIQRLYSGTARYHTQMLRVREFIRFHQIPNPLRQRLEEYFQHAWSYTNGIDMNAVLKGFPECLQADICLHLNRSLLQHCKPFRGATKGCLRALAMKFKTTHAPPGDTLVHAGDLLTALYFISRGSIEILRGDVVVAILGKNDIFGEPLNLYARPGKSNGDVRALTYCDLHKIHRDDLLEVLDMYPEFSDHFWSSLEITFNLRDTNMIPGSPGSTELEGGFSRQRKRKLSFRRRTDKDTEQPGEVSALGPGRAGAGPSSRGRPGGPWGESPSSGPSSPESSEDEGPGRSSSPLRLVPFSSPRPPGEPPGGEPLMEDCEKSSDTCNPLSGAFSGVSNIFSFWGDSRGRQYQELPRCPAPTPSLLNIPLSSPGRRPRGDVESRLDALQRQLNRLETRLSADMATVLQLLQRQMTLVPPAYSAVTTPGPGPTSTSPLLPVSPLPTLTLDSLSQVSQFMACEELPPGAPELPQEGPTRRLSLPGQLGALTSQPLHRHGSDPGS
# [13] = Apparent permeability across apical to basolateral side in human Caco2 cells assessed as drug recovery at 2 uM and measured for 2 hrs by LC-MS/MS analysis; details: Caco-2
# [14] = target: Cytochrome P450 2C9 (Homo sapiens, UniProt P11712); test: Inhibition of CYP2C9 in human liver microsomes using diclofenac as substrate by LC-MS/MS analysis
# Chain of Cytochrome P450 2C9 (P11712 whole entry): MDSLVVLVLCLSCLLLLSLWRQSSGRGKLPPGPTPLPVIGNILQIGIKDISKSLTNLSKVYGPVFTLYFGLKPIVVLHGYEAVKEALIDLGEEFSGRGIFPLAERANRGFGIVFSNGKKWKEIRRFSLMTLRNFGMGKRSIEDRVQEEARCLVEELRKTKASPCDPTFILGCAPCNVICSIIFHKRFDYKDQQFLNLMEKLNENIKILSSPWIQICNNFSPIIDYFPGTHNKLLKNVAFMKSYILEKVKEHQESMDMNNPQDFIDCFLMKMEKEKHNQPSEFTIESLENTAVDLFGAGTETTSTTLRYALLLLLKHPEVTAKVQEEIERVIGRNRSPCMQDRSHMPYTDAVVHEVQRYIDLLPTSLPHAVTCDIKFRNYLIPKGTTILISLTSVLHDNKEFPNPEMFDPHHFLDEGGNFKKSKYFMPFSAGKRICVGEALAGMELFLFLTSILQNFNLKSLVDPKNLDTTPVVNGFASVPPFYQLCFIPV
# [15] = target: T1, Nuclear receptor subfamily 1 group I member 2 (Homo sapiens, UniProt O75469); test: Transactivation of PXR (unknown origin) expressed in human DPX2 cells co-expressing luciferase gene under control of CYP3A4 promoter assessed as increase in luciferase activity incubated for 24 hrs by luminescence based analysis; details: dpx2, 24 h
# T1 sequence (O75469 whole entry): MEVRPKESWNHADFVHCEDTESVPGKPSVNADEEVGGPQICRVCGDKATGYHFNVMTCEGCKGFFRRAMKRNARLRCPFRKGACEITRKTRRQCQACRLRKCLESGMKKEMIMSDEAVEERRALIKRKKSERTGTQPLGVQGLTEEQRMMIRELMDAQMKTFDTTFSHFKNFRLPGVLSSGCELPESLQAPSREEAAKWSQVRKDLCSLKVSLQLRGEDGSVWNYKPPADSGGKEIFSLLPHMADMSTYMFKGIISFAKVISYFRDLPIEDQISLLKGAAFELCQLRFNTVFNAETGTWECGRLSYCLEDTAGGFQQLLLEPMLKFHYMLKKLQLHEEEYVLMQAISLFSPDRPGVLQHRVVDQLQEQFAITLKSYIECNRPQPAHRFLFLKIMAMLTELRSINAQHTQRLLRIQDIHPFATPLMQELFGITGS
# [16] = target: T2, Cytochrome P450 2C8 (Homo sapiens, UniProt P10632); test: Inhibition of CYP2C8 in human liver microsomes using amodiaquine as substrate by LC-MS/MS analysis
# T2 sequence (P10632 whole entry): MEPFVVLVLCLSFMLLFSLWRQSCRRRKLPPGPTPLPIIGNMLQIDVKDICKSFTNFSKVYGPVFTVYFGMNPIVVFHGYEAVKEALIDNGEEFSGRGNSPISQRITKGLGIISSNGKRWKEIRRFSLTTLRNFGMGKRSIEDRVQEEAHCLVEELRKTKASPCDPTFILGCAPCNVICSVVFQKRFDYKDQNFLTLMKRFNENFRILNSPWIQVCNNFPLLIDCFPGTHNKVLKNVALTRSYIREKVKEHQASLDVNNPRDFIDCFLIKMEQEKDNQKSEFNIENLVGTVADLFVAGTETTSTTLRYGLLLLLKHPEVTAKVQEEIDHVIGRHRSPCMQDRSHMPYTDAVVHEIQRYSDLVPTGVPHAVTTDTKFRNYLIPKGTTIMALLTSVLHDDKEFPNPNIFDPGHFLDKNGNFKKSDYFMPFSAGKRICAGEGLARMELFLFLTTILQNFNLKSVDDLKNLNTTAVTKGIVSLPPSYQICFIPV
# [17] = target: Cytochrome P450 3A4 (Homo sapiens, UniProt P08684); test: Inhibition of CYP3A4 in human liver microsomes using midazolam as substrate by LC-MS/MS analysis
# Chain of Cytochrome P450 3A4 (P08684 whole entry): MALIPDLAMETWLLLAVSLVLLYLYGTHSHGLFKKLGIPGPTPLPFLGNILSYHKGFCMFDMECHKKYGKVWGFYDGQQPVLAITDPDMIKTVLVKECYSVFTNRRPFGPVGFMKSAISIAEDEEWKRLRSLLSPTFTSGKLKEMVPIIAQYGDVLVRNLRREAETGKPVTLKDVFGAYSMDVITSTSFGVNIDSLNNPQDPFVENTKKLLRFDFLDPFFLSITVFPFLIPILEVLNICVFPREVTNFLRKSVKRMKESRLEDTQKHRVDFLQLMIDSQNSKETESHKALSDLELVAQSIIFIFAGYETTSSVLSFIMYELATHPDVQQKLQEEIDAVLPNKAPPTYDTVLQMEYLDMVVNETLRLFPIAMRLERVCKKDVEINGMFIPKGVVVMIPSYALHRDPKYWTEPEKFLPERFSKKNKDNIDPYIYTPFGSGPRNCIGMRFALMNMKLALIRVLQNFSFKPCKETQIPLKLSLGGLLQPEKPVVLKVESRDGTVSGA
# [18] = Half life in Wistar rat plasma at 0.4 mg/kg, iv by LC-MS/MS analysis; type: ADME, organism-based
# [19] = Inhibition of mouse electron transport chain complex 1 assessed as reduction in cellular ATP measured after 24 hrs by celltiter-glo assay
# [20] = Oral bioavailability in Wistar rat plasma at 0.8 mg/kg by LC-MS/MS analysis; type: ADME, organism-based
# [21] = target: T3, Cytochrome P450 1A2 (Homo sapiens, UniProt P05177); test: Inhibition of CYP1A2 in human liver microsomes using phenacetin as substrate by LC-MS/MS analysis
# T3 sequence (P05177 whole entry): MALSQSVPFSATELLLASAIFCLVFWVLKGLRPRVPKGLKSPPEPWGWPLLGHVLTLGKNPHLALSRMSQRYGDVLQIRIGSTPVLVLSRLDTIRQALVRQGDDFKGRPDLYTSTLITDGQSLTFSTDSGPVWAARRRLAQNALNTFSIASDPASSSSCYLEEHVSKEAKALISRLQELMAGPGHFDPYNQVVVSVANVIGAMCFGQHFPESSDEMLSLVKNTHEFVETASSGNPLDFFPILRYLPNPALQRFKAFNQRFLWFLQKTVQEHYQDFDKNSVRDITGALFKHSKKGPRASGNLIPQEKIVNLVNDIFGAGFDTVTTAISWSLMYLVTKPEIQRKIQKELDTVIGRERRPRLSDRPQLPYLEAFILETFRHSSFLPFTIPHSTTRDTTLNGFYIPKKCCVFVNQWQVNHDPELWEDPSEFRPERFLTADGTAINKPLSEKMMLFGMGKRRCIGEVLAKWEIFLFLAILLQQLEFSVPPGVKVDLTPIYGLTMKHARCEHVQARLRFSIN
# [22] = AUC in Wistar rat plasma at 0.8 mg/kg, po by LC-MS/MS analysis; type: ADME, organism-based; design: dose 0.8 mg/kg; details: in vivo
# [23] = Plasma protein binding in mouse assessed as fraction unbound incubated for 6 to 8 hrs by LC-MS/MS analysis; type: ADME, cell-free; details: time 6-8 hrs
# [24] = Clearance in male Wistar rat blood at 0.4 mg/kg, iv by LC-MS/MS analysis
# [25] = Efflux ratio of apparent permeability across basolateral to apical side over apical to basolateral side in human Caco2 cells at 2 uM incubated for 2 hrs by LC-MS/MS analysis; details: Caco-2
# [26] = Inhibition of dog electron transport chain complex 1 assessed as reduction in cellular ATP measured after 24 hrs by celltiter-glo assay; details: Canis lupus familiaris
# [27] = Solubility of the compound at pH 6.5; details: buffer
# [28] = target: Cytochrome P450 2D6 (Homo sapiens, UniProt P10635); test: Inhibition of CYP2D6 in human liver microsomes using dextromethorphan as substrate by LC-MS/MS analysis
# Chain of Cytochrome P450 2D6 (P10635 whole entry): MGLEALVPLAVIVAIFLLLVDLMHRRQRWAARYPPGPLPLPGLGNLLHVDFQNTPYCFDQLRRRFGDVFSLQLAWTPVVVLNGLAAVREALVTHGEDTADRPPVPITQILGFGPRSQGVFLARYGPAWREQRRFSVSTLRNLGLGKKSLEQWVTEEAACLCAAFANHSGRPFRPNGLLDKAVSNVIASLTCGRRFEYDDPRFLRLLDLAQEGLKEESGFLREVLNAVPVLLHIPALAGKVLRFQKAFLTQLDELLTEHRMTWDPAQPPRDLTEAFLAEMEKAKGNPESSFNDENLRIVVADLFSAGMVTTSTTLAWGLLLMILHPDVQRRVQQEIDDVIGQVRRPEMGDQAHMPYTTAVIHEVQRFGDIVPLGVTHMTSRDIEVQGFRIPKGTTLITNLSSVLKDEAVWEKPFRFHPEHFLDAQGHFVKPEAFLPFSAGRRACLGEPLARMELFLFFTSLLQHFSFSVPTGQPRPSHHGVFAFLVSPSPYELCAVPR
smiles,measurement,setting,value
CC(C)(C(=O)Nc1cccc(F)c1)N1CCC(c2nc(-c3cc4ccccc4o3)cs2)CC1,IC50,"[1]; Homo sapiens, NCI-H1299, 24 h",> 30000 nM
same,Fh at 1.5 h,[2],55%
same,logD,[3],5.7
Cc1nsc(NC(=O)CN2CCC(c3nc(-c4cc5ccccc5o4)cs3)CC2)c1Cl,clearance,[4],163 mL/min/kg
same,IC50,[5],3.9 nM
same,IC50,[6],13 nM
same,IC50,"[1]; Homo sapiens, NCI-H1299, 24 h",25 nM
same,Fh at 1.5 h,[2],18%
same,IC50,[7],1.7 nM
same,logD,[3],5.1
same,IC50,[8],27 nM
same,IC50,[9],49 nM
"CCc1nccc(N2CCC(N3CCC(c4nc(-c5cc6ccccc6o5)cs4)CC3)C2=O)c1Cl (single isomer, unassigned; form 1)",clearance,[4],45 mL/min/kg
same,IC50,[1]; nci-h1299,14 nM
same,Fh at 1.5 h,[2],40%
same,logD,[3],4.2
c1ccc2oc(-c3csc(C4CCN(c5nnc(-c6ccncc6)o5)CC4)n3)cc2c1,IC50,"[1]; Homo sapiens, NCI-H1299, 24 h",13400 nM
same,Fh at 1.5 h,[2],44%
same,logD,[3],3.3
"CCc1nccc(N2CCC(N3CCC(c4nc(-c5cc6ccccc6o5)cs4)CC3)C2=O)c1Cl (single isomer, unassigned; form 2)",IC50,[1]; nci-h1299,950 nM
same,Fmax,"[2]; hepatocytes, 1.5 h",43%
Cc1nsc(NC(=O)C(C)N2CCC(c3nc(-c4cc5ccccc5o4)cs3)CC2)c1Cl (racemic),clearance,[4],118 mL/min/kg
same,IC50,"[1]; Homo sapiens, NCI-H1299, 24 h",77 nM
same,Fh at 1.5 h,[2],61%
same,logD,[3],5.6
c1ccc2oc(-c3csc(C4CCN(Cc5nc6ncccc6[nH]5)CC4)n3)cc2c1,IC50,[10],27 nM
same,Vd,[11],2.2 L/kg
same,IC50,[12],3000 nM
same,"Papp A→B at 2 h, 2 µM",[13],9.2 ×10⁻⁶ cm/s
same,IC50,[14],15000 nM
same,MEC,[15],> 50 µM
same,IC50,[16],7800 nM
same,IC50,[17],> 20000 nM
same,half-life,[18],6.2 h
same,IC50,"[1]; Homo sapiens, NCI-H1299, 24 h",79 nM
same,IC50,[19],38 nM
same,Fh at 1.5 h,[2],81%
same,bioavailability,[20],76%
same,IC50,[21],> 20000 nM
same,logD,[3],2.8
same,AUC,[22],3.1 kg·h/L
same,Fu,[23],0.43%
same,clearance,[24],6.67 mL/min/kg
same,"efflux ratio at 2 h, 2 µM",[25],0.44
same,IC50,[26],47 nM
same,solubility,[27],1.6 µg/mL
same,IC50,[28],> 20000 nM
c1ccc2oc(-c3csc(C4CCN(Cc5nc6cnccc6[nH]5)CC4)n3)cc2c1,IC50,[10],22 nM
same,Vd,[11],3.2 L/kg
same,half-life,[18],3.1 h
same,IC50,"[1]; Homo sapiens, NCI-H1299, 24 h",38 nM
same,IC50,[19],26 nM
same,Fh at 1.5 h,[2],63%
same,bioavailability,[20],80%
same,AUC,[22],1 kg·h/L
same,Fu,[23],0.59%
same,clearance,[24],20 mL/min/kg
same,IC50,[26],37 nM
CN(C(=O)CN1CCC(c2nc(-c3cc4ccccc4o3)cs2)CC1)c1ccncc1,IC50,"[1]; Homo sapiens, NCI-H1299, 24 h",96 nM
same,Fh at 1.5 h,[2],10%
same,logD,[3],3
Fc1cccc2[nH]c(CN3CCC(c4nc(-c5cc6ccccc6o5)cs4)CC3)nc12,clearance,[4],18.3 mL/min/kg
same,IC50,"[1]; Homo sapiens, NCI-H1299, 24 h",325 nM
same,Fh at 1.5 h,[2],57%
same,logD,[3],3.7
